Molecules are shown by their SMILES.

As a reminder, the IC50 is the concentration at which inhibition is half-maximal.

The first assay concerns Radical scavenging activity. As to the kind of experiment: Antioxidant activity assessed as DPPH radical scavenging activity after 30 mins by microplate reader. The format is functional.
Conditions: not given
In outline:
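Modified Mensor method. Sample in absolute MeOH at several concentrations mixed 1:1 with 0.06 mM DPPH in MeOH (100 μL each). Absorbance read at 510 nm at exactly 30 min, then percent inhibition calculated. IC50 taken as the concentration scavenging 50% of DPPH radicals. Triplicate runs. Rutin and Trolox used as reference standards.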
On to `C[C@@H]1O[C@@H](OC[C@H]2O[C@@H](Oc3ccc(COC(=O)c4ccccc4)cc3)[C@H](O)[C@@H](O)[C@@H]2O)[C@H](O)[C@H](O)[C@H]1O`, for which the half-inhibitory concentration (IC50) was > 200 µg/mL.

In the case of `C[C@@H]1O[C@@H](OC[C@H]2O[C@@H](OCc3ccccc3)[C@H](O)[C@@H](O)[C@@H]2O)[C@H](OC(=O)/C=C/c2ccc(O)cc2)[C@H](O)[C@H]1O`, the IC50 was > 200 µg/mL.

With `COc1ccc(-c2cc(=O)c3c(O)cc(O[C@@H]4O[C@H](CO[C@@H]5O[C@@H](C)[C@H](O)[C@@H](O)[C@H]5O)[C@@H](O)[C@H](O)[C@H]4O[C@@H]4O[C@H](CO)[C@@H](O)[C@H](O)[C@H]4O[C@@H]4O[C@H](CO)[C@@H](O)[C@H](O)[C@H]4O)cc3o2)cc1O`, the 50% inhibitory concentration (IC50) was > 200 µg/mL.

`COc1ccc(-c2cc(=O)c3c(O)cc(O[C@@H]4O[C@H](CO[C@@H]5O[C@@H](C)[C@H](O)[C@@H](O)[C@H]5O)[C@@H](O)[C@H](O)[C@H]4O[C@@H]4O[C@H](CO)[C@@H](O)[C@H](O)[C@H]4O[C@@H]4O[C@H](CO)[C@@H](O)[C@H](O)[C@H]4O)cc3o2)cc1`: the IC50 is > 200 µg/mL.

As to `COc1ccc(-c2cc(=O)c3c(O)cc(O[C@@H]4O[C@H](CO[C@@H]5O[C@@H](C)[C@H](O)[C@@H](O)[C@H]5O)[C@@H](O)[C@H](O)[C@H]4O[C@@H]4O[C@H](CO)[C@@H](O)[C@H](OC(C)=O)[C@H]4O[C@@H]4O[C@H](CO)[C@@H](O)[C@H](O)[C@H]4O)cc3o2)cc1`, the concentration for half-maximal inhibition (IC50) is > 200 µg/mL.

Turning to `O=Cc1ccc(O)cc1` [4-HYDROXYBENZALDEHYDE], the IC50 was > 200 µg/mL.

In the case of `CC(O)(CC(=O)O)CC(=O)OCc1ccc(O[C@@H]2O[C@H](CO)[C@@H](O)[C@H](O)[C@H]2O)cc1` (stereo partly specified), the half-inhibitory concentration (IC50) is > 200 µg/mL.

Consider `O=C(O)/C=C\c1ccc(O)cc1`, for which the concentration for half-maximal inhibition (IC50) is > 200 µg/mL.

As for `CC(=O)OC[C@H]1O[C@@H](O[C@H]2[C@H](Oc3cc(O)c4c(=O)cc(-c5ccc(O)cc5)oc4c3)O[C@H](CO[C@@H]3O[C@@H](C)[C@H](O)[C@@H](O)[C@H]3O)[C@@H](O)[C@@H]2O)[C@H](O[C@@H]2O[C@H](CO)[C@@H](O)[C@H](O)[C@H]2O)[C@@H](O)[C@@H]1O`, the IC50 was > 200 µg/mL.

Regarding `COc1cc([C@H]2Oc3c(OC)cc(CCCO)cc3[C@@H]2CO)ccc1O[C@@H]1O[C@H](CO)[C@@H](O)[C@H](O)[C@H]1O`, the IC50 is > 200 µg/mL.

Regarding `COc1ccc(-c2cc(=O)c3c(O)cc(O[C@@H]4O[C@H](CO[C@@H]5O[C@@H](C)[C@H](O)[C@@H](O)[C@H]5O)[C@@H](O)[C@H](O)[C@H]4O[C@@H]4O[C@H](COC(C)=O)[C@@H](O)[C@H](O)[C@H]4O[C@@H]4O[C@H](CO)[C@@H](O)[C@H](O)[C@H]4O)cc3o2)cc1`, the IC50 was > 200 µg/mL.

Take `O=C(O)/C=C/c1ccc(O)cc1` [COUMARIC ACID]: the IC50 is > 200 µg/mL.

For the compound `C[C@@H]1O[C@@H](OC[C@H]2O[C@@H](OCc3ccccc3)[C@H](O)[C@@H](O)[C@@H]2O)[C@H](OC(=O)/C=C\c2ccc(O)cc2)[C@H](O)[C@H]1O`, the concentration for half-maximal inhibition (IC50) was > 200 µg/mL.

Take `COc1ccc(-c2cc(=O)c3c(O)cc(O[C@@H]4O[C@H](CO[C@@H]5O[C@@H](C)[C@H](O)[C@@H](O)[C@H]5O)[C@@H](O)[C@H](O)[C@H]4O[C@@H]4O[C@H](COC(C)=O)[C@@H](O)[C@H](O)[C@H]4O[C@@H]4O[C@H](CO)[C@@H](O)[C@H](O)[C@H]4O)cc3o2)cc1O`: the concentration for half-maximal inhibition (IC50) is > 200 µg/mL.

Consider `C[C@@H]1O[C@@H](OC[C@H]2O[C@@H](OCc3ccccc3)[C@H](O)[C@@H](O)[C@@H]2O)[C@H](O)[C@H](O)[C@H]1OC(=O)/C=C/c1ccc(O)cc1`, for which the IC50 was > 200 µg/mL.

In the case of `O=c1c(O[C@@H]2O[C@H](CO)[C@@H](O)[C@H](O)[C@H]2O)c(-c2ccc(O)cc2)oc2cc(O)cc(O)c12` [ASTRAGALIN], the half-inhibitory concentration (IC50) was > 200 µg/mL.

For the compound `Oc1ccc(Cc2ccc(O)cc2)cc1`, the IC50 was > 200 µg/mL.

As for `C[C@@H]1O[C@@H](OC[C@H]2O[C@@H](OCc3ccccc3)[C@H](O)[C@@H](O)[C@@H]2O)[C@H](O)[C@H](O)[C@H]1O` [HYDRANGEIFOLIN I], the half-maximal inhibitory concentration (IC50) was > 200 µg/mL.

As for `COC(=O)/C=C/c1ccc(O)cc1` [METHYL P-HYDROXYCINNAMATE], the IC50 is > 200 µg/mL.

Still in this assay, the particulars now being: read-out: IC50.
As for `COc1cc(/C=C/C(=O)O)ccc1O` [FERULATE], the IC50 is 62.4 µM.

As for `O=c1c(O[C@@H]2O[C@H](CO)[C@@H](O)[C@H](O)[C@H]2O)c(-c2ccc(O)c(O)c2)oc2cc(O)cc(O)c12` [ISOQUERCETIN], the 50% inhibitory concentration (IC50) was found to be 60.6 µM.

On to `COc1cc([C@H]2Oc3c(OC)cc(CCCO)cc3[C@@H]2CO[C@@H]2O[C@H](CO)[C@@H](O)[C@H](O)[C@H]2O)ccc1O`, for which the half-inhibitory concentration (IC50) came out at 284 µM.

With `O=C(/C=C/c1ccc(O)c(O)c1)O[C@@H]1C[C@](O)(C(=O)O)C[C@@H](O)[C@H]1O` [CHLOROGENIC ACID], the IC50 turned out to be 45.5 µM.

On to `O=C(/C=C/c1ccc(O)c(O)c1)O[C@@H]1C[C@](O)(C(=O)O)C[C@@H](OC(=O)/C=C/c2ccc(O)c(O)c2)[C@H]1O`, for which the IC50 stood at 32.4 µM.

For the compound `O=C(/C=C/c1ccc(O)c(O)c1)O[C@@H]1[C@H](O)C[C@@](O)(C(=O)O)C[C@H]1OC(=O)/C=C/c1ccc(O)c(O)c1`, the IC50 came to 28.9 µM.

For `OC[C@H]1O[C@@H](OCc2ccccc2)[C@H](O)[C@@H](O)[C@@H]1O`, the IC50 turned out to be 223 µM.

Take `O=C(/C=C/c1ccc(O)cc1)O[C@@H]1C[C@](O)(C(=O)O)C[C@@H](OC(=O)/C=C/c2ccc(O)c(O)c2)[C@H]1O`: the IC50 stood at 57.4 µM.

`Cc1c(C)c2c(c(C)c1O)CCC(C)(C(=O)O)O2` (stereo unspecified) [TROLOX]: the IC50 is 25.9 µM.

In the case of `C=CCc1ccc(O[C@@H]2O[C@H](CO)[C@@H](O)[C@H](O)[C@H]2O)c(OC)c1` [CITRUSIN C], the IC50 stood at 328 µM.

With `O=C(O)[C@H]1O[C@@H](Oc2c(-c3ccc(O)c(O)c3)oc3cc(O)cc(O)c3c2=O)[C@H](O)[C@@H](O)[C@@H]1O` [QUERCETIN GLUCURONIDE], the concentration for half-maximal inhibition (IC50) was 37.2 µM.

With `C[C@@H]1O[C@@H](OC[C@H]2O[C@@H](Oc3c(-c4ccc(O)c(O)c4)oc4cc(O)cc(O)c4c3=O)[C@H](O)[C@@H](O)[C@@H]2O)[C@H](O)[C@H](O)[C@H]1O` [RUTIN], the concentration for half-maximal inhibition (IC50) turned out to be 38.7 µM.

The record behind these values is ChEMBL document CHEMBL2331388, “Flavone tetraglycosides and benzyl alcohol glycosides from the Mongolian medicinal plant Dracocephalum ruyschiana” (J Nat Prod, 2013).
